Test [1] addresses T1, CTSL (Homo sapiens, UniProt P07711). Briefly: CTSL activity test, cell-free system. As to conditions: for inhibition at 100 µM: read-out: inhibition of CTSL. The format is biochemical.
Test [2] addresses T1, CTSL. Nature of the test: Enzyme kinetics of CTSL. The following applies: for inhibition mechanism: 6.25 µM to 100 µM, both Km and Vmax decreased. The format is biochemical. A digest of the protocol: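 A standard-curve conversion factor turned signal into velocity. Values were corrected by subtracting the […] and fitted to Michaelis-Menten. Lineweaver–Burk plots gave the inhibition mechanism. Mean ± SEM.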

From PMC11245987 (Computational and Structural Biotechnology Journal, 2024) come the findings set out here.

Where only a bound is given, the exact number is not on record here.

T1 sequence (P07711 114-288 limits assumed): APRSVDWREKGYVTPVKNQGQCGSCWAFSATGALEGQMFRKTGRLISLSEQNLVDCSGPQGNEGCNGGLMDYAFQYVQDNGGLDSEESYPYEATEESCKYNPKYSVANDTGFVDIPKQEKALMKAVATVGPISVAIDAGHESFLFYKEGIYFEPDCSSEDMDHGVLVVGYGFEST
T1 sequence (P07711 292-333 limits assumed): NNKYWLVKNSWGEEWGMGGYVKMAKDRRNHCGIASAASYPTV

Broadly, the IC50 is the concentration that gives 50% inhibition. A lower IC50 goes with inhibition by little substance. A word on the inhibition: it is the relative decrease from the control value, in per cent. `CC1=CC(=O)c2c(O)cccc2C1=O` [Plumbagin] showed an IC50 against CTSL [1] of 31.3 µM. In addition, the inhibition at 100 µM at CTSL [1] is more than 90%. Moreover, the inhibition mechanism result against CTSL [2] is given as “uncompetitive inhibition mechanism”. Moreover, the Vmax is on record as 321.7 ± 13.9 Rlu/min on CTSL [2] (inhibitor 6.25 μM); 277.5 ± 15.6 Rlu/min on CTSL [2] (inhibitor 12.5 μM); 270.5 ± 11.2 Rlu/min on CTSL [2] (inhibitor 25 μM); 216.8 ± 20.5 Rlu/min at CTSL [2] (inhibitor 50 μM); 12.3 ± 2.4 Rlu/min on CTSL [2] (inhibitor 100 μM).
Consider `O=C(/C=C/c1ccc(O)cc1)c1c(O)cc(O)cc1O` [Naringenin chalcone], for which the inhibition at 100 µM at CTSL [1] is more than 90%.
Same read-out and setting: under `O=C(N[C@H](COC(=O)[C@H](Cc1ccccc1)NC(=O)c1ccccc1)Cc1ccccc1)c1ccccc1` [Asperphenamate] stands more than 90%.
On to `Cc1c(O)c(C)c2c(c1O)C(=O)C[C@@H](c1ccc(O)cc1)O2` [Farrerol], for which the inhibition at 100 µM at CTSL [1] was more than 90%.
Still for that read-out and setting: then `COc1cc(O)c(C(=O)/C=C/c2ccccc2)c(OC)c1` [Flavokawain B], with more than 90%.
Same read-out and setting: under `O=CCc1ccccc1` [Phenylacetaldehyde] stands more than 90%.
At CTSL [1], `CC1(C)CCC2=C(O1)c1ccccc1C(=O)C2=O` [Beta-Lapachone] yielded an IC50 of 9.6 µM. Besides, the inhibition at 100 µM on CTSL [1] was more than 90%. The inhibition mechanism entry on CTSL [2] was “uncompetitive inhibition mechanism”. Besides, the Vmax was 194.8 ± 9.2 Rlu/min on CTSL [2] (inhibitor 6.25 μM); 181.3 ± 32.9 Rlu/min at CTSL [2] (inhibitor 12.5 μM); 136.9 ± 27.6 Rlu/min on CTSL [2] (inhibitor 25 μM); 103.1 ± 2.2 Rlu/min on CTSL [2] (inhibitor 50 μM); 39.9 ± 0.2 Rlu/min at CTSL [2] (inhibitor 100 μM).
For the compound `COc1cc(O)cc(O)c1C(=O)/C=C/c1ccccc1` [(E)-Cardamonin], the inhibition at 100 µM at CTSL [1] is more than 90%.
